# Laboratory results taken from ChEMBL document CHEMBL3244396, “Synthesis and antileukemic activity of 5-substituted 2,3-dihydro-6,7-bis(hydroxymethyl)-1H-pyrrolizine diesters” (J Med Chem, 1977).
# Columns and labels:
# [1] = test system: Mus musculus; assay: Toxicity in female CDF1 mouse allografted with mouse P388 cells assessed as animal survival at 6.25 mg/kg, ip administered daily for 9 days as saline with Tween-80 solution starting 24 hrs after tumor inoculation; type: organism-based; parameters: dose 6.25 mg/kg, route intraperitoneal; settings: in vivo
# Method in brief: (§1)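 P-388 leukemia ascitic fluid implanted ip. Compound dosed ip in saline with Tween-80 vehicle, once daily for nine doses from 24 h after tumor inoculation. Acute toxicity scored as toxicity-day survivors per group. Survival was followed up to 30 days, with 30-day survival counted as "cure". Follows NCI screening protocols.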
# [2] = test system: Mus musculus; assay: Toxicity in male CDF1 mouse allografted with mouse P388 cells assessed as animal survival at 12.5 mg/kg, ip administered daily for 9 days as saline with Tween-80 solution starting 24 hrs after tumor inoculation; type: organism-based; parameters: dose 12.5 mg/kg, route intraperitoneal; settings: in vivo; method in brief: as §1
# [3] = test system: Mus musculus; assay: Toxicity in male CDF1 mouse allografted with mouse P388 cells assessed as animal survival at 6.25 mg/kg, ip administered daily for 9 days as saline with Tween-80 solution starting 24 hrs after tumor inoculation; type: organism-based; parameters: dose 6.25 mg/kg, route intraperitoneal; settings: in vivo; method in brief: as §1
# [4] = test system: Mus musculus; assay: Toxicity in female CDF1 mouse allografted with mouse P388 cells assessed as animal survival at 400 mg/kg, ip administered daily for 9 days as saline with Tween-80 solution starting 24 hrs after tumor inoculation; type: organism-based; parameters: dose 400 mg/kg, route intraperitoneal; settings: in vivo; method in brief: as §1
# [5] = test system: P388; assay: Antitumor activity against mouse P388 cells allografted in female CDF1 mouse assessed as disease cures by measuring 30-days host survival at 25 mg/kg, ip administered daily for 9 days as saline with Tween-80 solution starting 24 hrs after tumor inoculation relative to control; type: functional; settings: route intraperitoneal
# Method in brief: (§2)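 P388 ascitic cell inoculum given ip to CDF1 mice of the sex in each line. Nine daily ip doses in saline with Tween-80 as vehicle, starting 24 h after inoculation. Median survival time expressed as %T/C (>125 significant); "cure" defined as 30-day survival.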
# [6] = test system: P388; assay: Antitumor activity against mouse P388 cells allografted in female CDF1 mouse assessed as disease cures by measuring 30-days host survival at 12.5 mg/kg, ip administered daily for 9 days as saline with Tween-80 solution starting 24 hrs after tumor inoculation relative to control; type: functional; settings: route intraperitoneal; method in brief: as §2
# [7] = test system: P388; assay: Antitumor activity against mouse P388 cells allografted in male CDF1 mouse assessed as disease cures by measuring 30-days host survival at 25 mg/kg, ip administered daily for 9 days as saline with Tween-80 solution starting 24 hrs after tumor inoculation relative to control; type: functional; settings: route intraperitoneal; method in brief: as §2
# [8] = test system: P388; assay: Antitumor activity against mouse P388 cells allografted in female CDF1 mouse assessed as disease cures by measuring 30-days host survival at 6.25 mg/kg, ip administered daily for 9 days as saline with Tween-80 solution starting 24 hrs after tumor inoculation relative to control; type: functional; settings: route intraperitoneal; method in brief: as §2
# [9] = test system: P388; assay: Antitumor activity against mouse P388 cells allografted in male CDF1 mouse assessed as disease cures by measuring 30-days host survival at 12.5 mg/kg, ip administered daily for 9 days as saline with Tween-80 solution starting 24 hrs after tumor inoculation relative to control; type: functional; settings: route intraperitoneal; method in brief: as §2
# [10] = test system: P388; assay: Antitumor activity against mouse P388 cells allografted in male CDF1 mouse assessed as disease cures by measuring 30-days host survival at 6.25 mg/kg, ip administered daily for 9 days as saline with Tween-80 solution starting 24 hrs after tumor inoculation relative to control; type: functional; settings: route intraperitoneal; method in brief: as §2
# [11] = test system: P388; assay: Antitumor activity against mouse P388 cells allografted in female CDF1 mouse assessed as change in body weight at 400 mg/kg, ip administered daily for 9 days as saline with Tween-80 solution starting 24 hrs after tumor inoculation; type: functional; settings: route intraperitoneal
# Method in brief: (§3)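 Ascitic fluid carrying P388 cells was inoculated ip. Compound was given ip in nine daily doses, starting 24 h after inoculation, in Klucel (hydroxypropylcellulose) suspension or in saline with Tween-80. Body-weight difference (treated minus control) was recorded on day 5. Survival was scored as %T/C of median survival time, and 30-day survival counted as cure.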
# [12] = test system: P388; assay: Antitumor activity against mouse P388 cells allografted in female CDF1 mouse assessed as change in body weight at 200 mg/kg, ip administered daily for 9 days as saline with Tween-80 solution starting 24 hrs after tumor inoculation; type: functional; settings: route intraperitoneal; method in brief: as §3
# [13] = test system: P388; assay: Antitumor activity against mouse P388 cells allografted in female CDF1 mouse assessed as change in body weight at 100 mg/kg, ip administered daily for 9 days as saline with Tween-80 solution starting 24 hrs after tumor inoculation; type: functional; settings: route intraperitoneal; method in brief: as §3
# [14] = test system: P388; assay: Antitumor activity against mouse P388 cells allografted in female CDF1 mouse assessed as change in body weight at 50 mg/kg, ip administered daily for 9 days as saline with Tween-80 solution starting 24 hrs after tumor inoculation; type: functional; settings: route intraperitoneal; method in brief: as §3
# [15] = test system: P388; assay: Antitumor activity against mouse P388 cells allografted in female CDF1 mouse assessed as change in body weight at 25 mg/kg, ip administered daily for 9 days as saline with Tween-80 solution starting 24 hrs after tumor inoculation; type: functional; settings: route intraperitoneal; method in brief: as §3
# [16] = test system: P388; assay: Antitumor activity against mouse P388 cells allografted in female CDF1 mouse assessed as change in body weight at 12.5 mg/kg, ip administered daily for 9 days as saline with Tween-80 solution starting 24 hrs after tumor inoculation; type: functional; settings: route intraperitoneal; method in brief: as §3
# [17] = test system: P388; assay: Antitumor activity against mouse P388 cells allografted in male CDF1 mouse assessed as change in body weight at 50 mg/kg, ip administered daily for 9 days as saline with Tween-80 solution starting 24 hrs after tumor inoculation; type: functional; settings: route intraperitoneal; method in brief: as §3
# [18] = test system: P388; assay: Antitumor activity against mouse P388 cells allografted in male CDF1 mouse assessed as change in body weight at 25 mg/kg, ip administered daily for 9 days as saline with Tween-80 solution starting 24 hrs after tumor inoculation; type: functional; settings: route intraperitoneal; method in brief: as §3
# [19] = test system: P388; assay: Antitumor activity against mouse P388 cells allografted in female CDF1 mouse assessed as change in body weight at 6.25 mg/kg, ip administered daily for 9 days as saline with Tween-80 solution starting 24 hrs after tumor inoculation; type: functional; settings: route intraperitoneal; method in brief: as §3
# [20] = test system: P388; assay: Antitumor activity against mouse P388 cells allografted in male CDF1 mouse assessed as change in body weight at 12.5 mg/kg, ip administered daily for 9 days as saline with Tween-80 solution starting 24 hrs after tumor inoculation; type: functional; settings: route intraperitoneal; method in brief: as §3
# [21] = test system: P388; assay: Antitumor activity against mouse P388 cells allografted in male CDF1 mouse assessed as change in body weight at 6.25 mg/kg, ip administered daily for 9 days as saline with Tween-80 solution starting 24 hrs after tumor inoculation; type: functional; settings: route intraperitoneal; method in brief: as §3
# [22] = test system: Mus musculus; assay: Toxicity in female CDF1 mouse allografted with mouse P388 cells assessed as animal survival at 200 mg/kg, ip administered daily for 9 days as saline with Tween-80 solution starting 24 hrs after tumor inoculation; type: organism-based; parameters: dose 200 mg/kg, route intraperitoneal; settings: in vivo; method in brief: as §1
# [23] = test system: Mus musculus; assay: Toxicity in female CDF1 mouse allografted with mouse P388 cells assessed as animal survival at 25 mg/kg, ip administered daily for 9 days as saline with Tween-80 solution starting 24 hrs after tumor inoculation; type: organism-based; parameters: dose 25 mg/kg, route intraperitoneal; settings: in vivo; method in brief: as §1
# [24] = test system: Mus musculus; assay: Toxicity in female CDF1 mouse allografted with mouse P388 cells assessed as animal survival at 12.5 mg/kg, ip administered daily for 9 days as saline with Tween-80 solution starting 24 hrs after tumor inoculation; type: organism-based; parameters: dose 12.5 mg/kg, route intraperitoneal; settings: in vivo; method in brief: as §1
# [25] = test system: Mus musculus; assay: Toxicity in male CDF1 mouse allografted with mouse P388 cells assessed as animal survival at 25 mg/kg, ip administered daily for 9 days as saline with Tween-80 solution starting 24 hrs after tumor inoculation; type: organism-based; parameters: dose 25 mg/kg, route intraperitoneal; settings: in vivo; method in brief: as §1
compound,measurement,setting,value
CCNC(=O)OCc1c(COC(=O)NCC)c(-c2ccc(Cl)c(Cl)c2)n2c1CCC2,Activity,[1],Non-toxic
same,Activity,[2],Non-toxic
same,Activity,[3],Non-toxic
same,Activity,[4],Toxic
same,T/C,[5],103%
same,T/C,[6],170%
same,T/C,[7],165%
same,T/C,[8],154%
same,T/C,[9],168%
same,T/C,[10],168%
same,Activity,[11],-1.4 g
same,Activity,[12],-1.4 g
same,Activity,[13],-3 g
same,Activity,[14],-4.4 g
same,Activity,[15],-2.4 g
same,Activity,[16],-1.8 g
same,Activity,[17],-8 g
same,Activity,[18],-4.4 g
same,Activity,[19],-1.8 g
same,Activity,[20],-2.5 g
same,Activity,[21],-2.1 g
same,Activity,[22],Toxic
same,Activity,[23],Non-toxic
same,Activity,[24],Non-toxic
same,Activity,[25],Non-toxic
